Reference: ChEMBL document CHEMBL1154235, “Rational design and semisynthesis of betulinic acid analogues as potent topoisomerase inhibitors” (J Nat Prod, 2009)
Active and inactive are the calls of the source. The calls are words filed in the database; no cut-off is given here.

Key:
[1] = test system: HOP-62; test: Cytotoxicity against human HOP62 cells assessed as cell growth at 10 uM; format: functional; conditions: read-out: Activity
Outline: (§1)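 Single-dose screen at 10 µM against the 60 human cell line panel, run by the NCI Developmental Therapeutics Program and scored as cell growth.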

[2] = test system: RPMI-8226; test: Cytotoxicity against human RPMI8226 cells assessed as cell growth at 10 uM; format: functional; conditions: read-out: Activity; outline: as §1
[3] = test system: COLO 205; test: Cytotoxicity against human COLO205 cells assessed as cell growth at 10 uM; format: functional; conditions: read-out: Activity; outline: as §1
[4] = test system: SK-MEL-28; test: Cytotoxicity against human SK-MEL-28 cells assessed as cell growth at 10 uM; format: functional; conditions: read-out: Activity; outline: as §1
[5] = test system: HCC 2998; test: Cytotoxicity against human HCC2998 cells assessed as cell growth at 10 uM; format: functional; conditions: read-out: Activity; outline: as §1
[6] = test system: LOX IMVI; test: Cytotoxicity against human LOXIMVI cells assessed as cell growth at 10 uM; format: functional; conditions: read-out: Activity; outline: as §1
[7] = test system: NCI-H522; test: Cytotoxicity against human NCI-H522 cells assessed as cell growth at 10 uM; format: functional; conditions: read-out: Activity; outline: as §1
[8] = test system: HCT-116; test: Antiproliferative activity against human HCT116 cells after 3 days by XTT assay; format: functional, cell-based; conditions: HCT-116, 72 h
Outline: (§2)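 Cells plated at 4000/well and grown 1 day at 37 °C, then exposed to a range of drug concentrations for 3 more days. Read-out by XTT tetrazolium reduction on a plate reader. Each concentration run in triplicate. IC50 taken from a linear-quadratic fit. Assays repeated two or three times and reported as mean ± SE. HCT-116 kept in modified McCoy's 5a and SW948 in Leibovitz's L-15, each with 10% heat-inactivated FBS and 2 mM L-glutamine.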

[9] = test system: MOLT-4; test: Cytotoxicity against human MOLT4 cells assessed as cell growth at 10 uM; format: functional; conditions: read-out: Activity; outline: as §1
[10] = test system: NCI-H23; test: Cytotoxicity against human NCI-H23 cells assessed as cell growth at 10 uM; format: functional; conditions: read-out: Activity; outline: as §1
[11] = test system: KM12; test: Cytotoxicity against human KM12 cells assessed as cell growth at 10 uM; format: functional; conditions: read-out: Activity; outline: as §1
[12] = test system: M14; test: Cytotoxicity against human M14 cells assessed as cell growth at 10 uM; format: functional; conditions: read-out: Activity; outline: as §1
[13] = test system: SF-268; test: Cytotoxicity against human SF268 cells assessed as cell growth at 10 uM; format: functional; conditions: read-out: Activity; outline: as §1
[14] = test system: MCF7; test: Cytotoxicity against human MCF7 cells assessed as cell growth at 10 uM; format: functional; conditions: read-out: Activity; outline: as §1
[15] = test system: ACHN; test: Cytotoxicity against human ACHN cells assessed as cell growth at 10 uM; format: functional; conditions: read-out: Activity; outline: as §1
[16] = test system: MDA-MB-468; test: Cytotoxicity against human MDA-MB-468 cells assessed as cell growth at 10 uM; format: functional; conditions: read-out: Activity; outline: as §1
[17] = test system: UACC-257; test: Cytotoxicity against human UACC257 cells assessed as cell growth at 10 uM; format: functional; conditions: read-out: Activity
[18] = test system: A498; test: Cytotoxicity against human A498 cells assessed as cell growth at 10 uM; format: functional; conditions: read-out: Activity; outline: as §1
[19] = test system: TK-10; test: Cytotoxicity against human TK10 cells assessed as cell growth at 10 uM; format: functional; conditions: read-out: Activity
[20] = test system: OVCAR-8; test: Cytotoxicity against human OVCAR8 cells assessed as cell growth at 10 uM; format: functional; conditions: read-out: Activity; outline: as §1
[21] = test system: SW-620; test: Cytotoxicity against human SW620 cells assessed as cell growth at 10 uM; format: functional; conditions: read-out: Activity
[22] = test system: HCT-15; test: Cytotoxicity against human HCT15 cells assessed as cell growth at 10 uM; format: functional; conditions: read-out: Activity; outline: as §1
[23] = test system: SN12C; test: Cytotoxicity against human SN12C cells assessed as cell growth at 10 uM; format: functional; conditions: read-out: Activity; outline: as §1
[24] = test system: SF-539; test: Cytotoxicity against human SF539 cells assessed as cell growth at 10 uM; format: functional; conditions: read-out: Activity; outline: as §1
[25] = test system: Malme-3M; test: Cytotoxicity against human MALME-3M cells assessed as cell growth at 10 uM; format: functional; conditions: read-out: Activity; outline: as §1
[26] = test system: U-251; test: Cytotoxicity against human U251 cells assessed as cell growth at 10 uM; format: functional; conditions: read-out: Activity
[27] = test system: MDA-MB-435; test: Cytotoxicity against human MDA-MB-435 cells assessed as cell growth at 10 uM; format: functional; conditions: read-out: Activity; outline: as §1
[28] = test system: CCRF-CEM; test: Cytotoxicity against human CCRF-CEM cells assessed as cell growth at 10 uM; format: functional; conditions: read-out: Activity; outline: as §1
[29] = test system: CAKI-1; test: Cytotoxicity against human Caki1 cells assessed as cell growth at 10 uM; format: functional; conditions: read-out: Activity; outline: as §1
[30] = test system: EKVX; test: Cytotoxicity against human EKVX cells assessed as cell growth at 10 uM; format: functional; conditions: read-out: Activity; outline: as §1
[31] = test system: 786-0; test: Cytotoxicity against human 786-0 cells assessed as cell growth at 10 uM; format: functional; conditions: read-out: Activity; outline: as §1
[32] = target: T1, DNA topoisomerase 1 (Homo sapiens) (UniProt P11387); test: Inhibition of topoisomerase 1 catalytic activity assessed as relaxation of supercoiled plasmid DNA at 100 uM after 30 mins by agarose gel electrophoresis
T1 sequence (whole entry): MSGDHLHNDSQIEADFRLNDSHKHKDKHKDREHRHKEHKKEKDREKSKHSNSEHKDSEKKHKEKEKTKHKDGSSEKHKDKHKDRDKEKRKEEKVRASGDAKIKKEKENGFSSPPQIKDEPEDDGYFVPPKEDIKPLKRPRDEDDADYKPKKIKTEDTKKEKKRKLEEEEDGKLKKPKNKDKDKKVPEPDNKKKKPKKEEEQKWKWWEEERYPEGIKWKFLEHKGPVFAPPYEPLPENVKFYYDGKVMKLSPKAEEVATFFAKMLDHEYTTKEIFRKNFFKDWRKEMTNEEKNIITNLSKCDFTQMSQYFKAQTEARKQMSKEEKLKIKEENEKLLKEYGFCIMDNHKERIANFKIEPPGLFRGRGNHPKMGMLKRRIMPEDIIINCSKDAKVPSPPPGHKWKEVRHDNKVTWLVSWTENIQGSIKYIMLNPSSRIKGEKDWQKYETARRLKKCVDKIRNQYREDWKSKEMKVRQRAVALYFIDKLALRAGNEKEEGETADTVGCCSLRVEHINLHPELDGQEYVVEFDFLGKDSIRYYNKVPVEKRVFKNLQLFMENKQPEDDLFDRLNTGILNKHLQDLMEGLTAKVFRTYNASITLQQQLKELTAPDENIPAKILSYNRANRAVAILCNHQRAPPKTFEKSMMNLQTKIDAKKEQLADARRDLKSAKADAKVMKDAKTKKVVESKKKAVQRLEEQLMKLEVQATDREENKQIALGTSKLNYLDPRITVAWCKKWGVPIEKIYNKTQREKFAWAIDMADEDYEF
Outline: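 Compound at 100 µM final with topoisomerase I (2U), 37 °C 30 min. Stopped with 1% SDS, proteinase K digestion, 1% agarose TAE gel, ethidium bromide stain, imaging quantitation. Scored 0 to 3+ against camptothecin.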

[33] = test system: A549; test: Cytotoxicity against human A549 cells assessed as cell growth at 10 uM; format: functional; conditions: read-out: Activity; outline: as §1
[34] = test system: SNB-75; test: Cytotoxicity against human SNB75 cells assessed as cell growth at 10 uM; format: functional; conditions: read-out: Activity
[35] = test system: HT-29; test: Cytotoxicity against human HT-29 cells assessed as cell growth at 10 uM; format: functional; conditions: read-out: Activity; outline: as §1
[36] = test system: SW948; test: Antiproliferative activity against human SW948 cells after 3 days by XTT assay; format: functional, cell-based; conditions: SW948, 72 h; outline: as §2
[37] = test system: NCI-H322M; test: Cytotoxicity against human NCI-H322M cells assessed as cell growth at 10 uM; format: functional; conditions: read-out: Activity; outline: as §1
[38] = test system: OVCAR-3; test: Cytotoxicity against human OVCAR-3 cells assessed as cell growth at 10 uM; format: functional; conditions: read-out: Activity; outline: as §1
[39] = test system: OVCAR-4; test: Cytotoxicity against human OVCAR4 cells assessed as cell growth at 10 uM; format: functional; conditions: read-out: Activity; outline: as §1

C=C(C)[C@@H]1CC[C@]2(C(O)=S)CC[C@]3(C)[C@H](CC[C@@H]4[C@@]5(C)CC[C@H](O)C(C)(C)[C@@H]5CC[C@]43C)[C@@H]12
growth at 10 µM [1]: 80% | growth at 10 µM [2]: 113% | growth at 10 µM [3]: 129% | growth at 10 µM [4]: 141% | growth at 10 µM [5]: 128% | growth at 10 µM [6]: 101% | growth at 10 µM [7]: 71.9% | IC50 [8]: > 25 µM | growth at 10 µM [9]: 131% | growth at 10 µM [10]: 93.4% | growth at 10 µM [11]: 84.7% | growth at 10 µM [12]: 96% | growth at 10 µM [13]: 92.7% | growth at 10 µM [14]: 100% | growth at 10 µM [15]: 96.3% | growth at 10 µM [16]: 105% | growth at 10 µM [17]: 105% | growth at 10 µM [18]: 129% | growth at 10 µM [19]: 94.2% | growth at 10 µM [20]: 101% | growth at 10 µM [21]: 92.2% | growth at 10 µM [22]: 104% | growth at 10 µM [23]: 102% | growth at 10 µM [24]: 111% | growth at 10 µM [25]: 102% | growth at 10 µM [26]: 105% | growth at 10 µM [27]: 91.3% | growth at 10 µM [28]: 99.1% | growth at 10 µM [29]: 100% | growth at 10 µM [30]: 103% | growth at 10 µM [31]: 93.8% | inhibition [32]: inactive | growth at 10 µM [33]: 93% | growth at 10 µM [34]: 108% | growth at 10 µM [35]: 112% | IC50 [36]: > 25 µM | growth at 10 µM [37]: 109% | growth at 10 µM [38]: 94.9% | growth at 10 µM [39]: 112%
